Reference: ChEMBL document CHEMBL1139401, “5-(4-Chlorophenyl)-5,6-dihydro-1,3-oxazepin-7(4H)-one derivatives as lipophilic cyclic analogues of baclofen: design, synthesis, and neuropharmacological evaluation” (2008)

Columns and labels:
Assay type in all cases: functional
Details in all cases: route intraperitoneal
[1] = test system: Mus musculus; assay: Neuropharmacological effect in albino mouse assessed as endurance time at 3 mg/kg, ip after 45 mins by rotarod test
Procedure, shortened: (§1)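 For the rotarod, the cylinder was 6 cm diameter, 30 cm high and turned at 12 rpm. Male albino mice were trained the day before to stay on for 300 s, and those not reaching this were excluded. Endurance time (max 300 s) was measured 30, 45, 60 and 90 min after ip drug in DMSO or vehicle. Five mice per group; mean ± SEM.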

[2] = test system: Mus musculus; assay: Neuropharmacological effect in albino mouse assessed as spontaneous locomotor activity at 3 mg/kg, ip after 60 mins
Procedure, shortened: (§2)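 Male albino mice (20–25 g), five per group, got ip drug in DMSO or DMSO vehicle and went back to their home cages. After 30, 45, 60 or 90 min each was placed alone in a Plexiglas box and spontaneous locomotor activity was recorded. Tests were run in the morning. Values are mean ± SEM.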

[3] = test system: Mus musculus; assay: Neuropharmacological effect in albino mouse assessed as spontaneous locomotor activity at 3 mg/kg, ip after 90 mins; procedure, shortened: as §2
[4] = test system: Mus musculus; assay: Analgesic activity in albino mouse assessed as retention latency at 3 mg/kg, ip after 60 mins by hot plate test
Procedure, shortened: (§3)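 Male albino mice (20–25 g), five per group, given drug in DMSO ip; vehicle controls got DMSO alone. Mice were placed in a glass cylinder on a 54 °C metal plate. Latency to hind-paw lick or jump was recorded, with a 30 s cut-off. Testing was 30, 45, 60 and 90 min post-injection. Values are mean ± SEM.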

[5] = test system: Mus musculus; assay: Decrease in cognitive impairment in albino mouse assessed as retention latency at 3 mg/kg, ip after 45 mins by passive avoidance reflex test
Procedure, shortened: (§4)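 Passive avoidance in male albino mice (20–25 g), five per group, housed singly from the day before training. Drug in DMSO was given ip 30, 45, 60 or 90 min before the training trial. Mice were put in the light side of a two-compartment apparatus and the door to the dark side was opened. The retention test next day used the shock generator off. Latency reported as mean ± SEM.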

[6] = test system: Mus musculus; assay: Muscle relaxant activity in albino mouse at 3 mg/kg, ip after 45 mins by traction test; design: scale not given: the % may be the effect or the level left
Procedure, shortened: (§5)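 Traction test in male albino mice (20–25 g), five per group, given drug ip in DMSO. Success required touching the wire with at least one hind paw within 5 s; otherwise scored as failure. Mice were tested 30, 45, 60 and 90 min after dosing, immediately before the rotarod. Results are % successful, mean ± SEM.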

[7] = test system: Mus musculus; assay: Neuropharmacological effect in albino mouse assessed as duration of loss of righting reflex at 3 mg/kg, ip
Procedure, shortened: (§6)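 Male albino mice (20–25 g), five per group, injected ip (drug in DMSO). Loss of righting reflex was inability to right within 30 s, after which mice were laid supine in a 90° trough. Return was righting twice within 1 min. Onset was recorded, and duration was the time from loss to return. Values are mean ± SEM.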

[8] = test system: Mus musculus; assay: Neuropharmacological effect in albino mouse assessed as spontaneous locomotor activity at 3 mg/kg, ip after 30 mins; procedure, shortened: as §2
[9] = test system: Mus musculus; assay: Muscle relaxant activity in albino mouse at 3 mg/kg, ip after 60 mins by traction test; design: scale not given: the % may be the effect or the level left; procedure, shortened: as §5
[10] = test system: Mus musculus; assay: Analgesic activity in albino mouse assessed as retention latency at 3 mg/kg, ip after 45 mins by hot plate test; procedure, shortened: as §3
[11] = test system: Mus musculus; assay: Neuropharmacological effect in albino mouse assessed as endurance time at 3 mg/kg, ip after 60 mins by rotarod test; procedure, shortened: as §1
[12] = test system: Mus musculus; assay: Neuropharmacological effect in albino mouse assessed as onset of loss of righting reflex at 3 mg/kg, ip; procedure, shortened: as §6
[13] = test system: Mus musculus; assay: Muscle relaxant activity in albino mouse at 3 mg/kg, ip after 30 mins by traction test; design: scale not given: the % may be the effect or the level left; procedure, shortened: as §5
[14] = test system: Mus musculus; assay: Neuropharmacological effect in albino mouse assessed as endurance time at 3 mg/kg, ip after 90 mins by rotarod test; procedure, shortened: as §1
[15] = test system: Mus musculus; assay: Neuropharmacological effect in albino mouse assessed as endurance time at 3 mg/kg, ip after 30 mins by rotarod test; procedure, shortened: as §1
[16] = test system: Mus musculus; assay: Decrease in cognitive impairment in albino mouse assessed as retention latency at 3 mg/kg, ip after 30 mins by passive avoidance reflex test; procedure, shortened: as §4
[17] = test system: Mus musculus; assay: Analgesic activity in albino mouse assessed as retention latency at 3 mg/kg, ip after 30 mins by hot plate test; procedure, shortened: as §3
[18] = test system: Mus musculus; assay: Neuropharmacological effect in albino mouse assessed as spontaneous locomotor activity at 3 mg/kg, ip after 45 mins; procedure, shortened: as §2
[19] = test system: Mus musculus; assay: Muscle relaxant activity in albino mouse at 3 mg/kg, ip after 90 mins by traction test; design: scale not given: the % may be the effect or the level left; procedure, shortened: as §5
[20] = test system: Mus musculus; assay: Decrease in cognitive impairment in albino mouse assessed as retention latency at 3 mg/kg, ip after 60 mins by passive avoidance reflex test; procedure, shortened: as §4
[21] = test system: Mus musculus; assay: Decrease in cognitive impairment in albino mouse assessed as retention latency at 3 mg/kg, ip after 90 mins by passive avoidance reflex test; procedure, shortened: as §4
[22] = test system: Mus musculus; assay: Analgesic activity in albino mouse assessed as retention latency at 3 mg/kg, ip after 90 mins by hot plate test; procedure, shortened: as §3

Row | SMILES | Activity [1] [s] | Activity [2] [m] | Activity [3] [m] | Activity [4] [s] | Activity [5] [s] | Activity [6] [%] | Activity [8] [m] | Activity [9] [%] | Activity [10] [s] | Activity [11] [s] | Activity [13] [%] | Activity [14] [s] | Activity [15] [s] | Activity [16] [s] | Activity [17] [s] | Activity [18] [m] | Activity [19] [%] | Activity [20] [s] | Activity [21] [s] | Activity [22] [s] | further results
1 | CCCCCCCCCCCCCC1=NCC(c2ccc(Cl)cc2)CC(=O)O1 (configuration not stated) | 174 | 14.76 | 13.11 | 18.45 | 109.34 | 40 | 15.24 | 35 | 15.32 | 169 | 40 | 133 | 219 | 147.24 | 8.33 | 13.73 | 35 | 82.36 | 67.56 | 26.13 | Activity [7]: 75.93 min; Activity [12]: 32.16 min
2 | NCC(CC(=O)O)c1ccc(Cl)cc1 (configuration not stated) [BACLOFEN] | 225 | 30.76 | 35.64 | 14.36 | 121.46 | 52 | 30.21 | 53 | 15.35 | 234 | 50 | 254 | 214 | 125.34 | 13.42 | 28.48 | 53 | 121.44 | 128.56 | 14.22 | Activity [7]: 35.23 min; Activity [12]: 20.24 min
3 | CCCCCCCCCCCC1=NCC(c2ccc(Cl)cc2)CC(=O)O1 (configuration not stated) | 188 | 14.11 | 15.66 | 18.56 | 114.73 | 43 | 20.12 | 40 | 13.21 | 178 | 45 | 145 | 232 | 152.34 | 7.82 | 16.21 | 40 | 88.14 | 72.45 | 24.43 | Activity [7]: 60.25 min; Activity [12]: 38.23 min
4 | CCCCCCCCC1=NCC(c2ccc(Cl)cc2)CC(=O)O1 (configuration not stated) | 300 | 42.79 | 40.13 | 9.23 | 163.23 | 100 | 45.24 | 100 | 8.22 | 300 | 100 | 300 | 300 | 163.33 | 8.12 | 43.46 | 100 | 160.43 | 164.56 | 9.33 | 
5 | CCCCCCCC1=NCC(c2ccc(Cl)cc2)CC(=O)O1 (configuration not stated) | 300 | 42.79 | 40.13 | 9.23 | 163.23 | 100 | 45.24 | 100 | 8.22 | 300 | 100 | 300 | 300 | 163.23 | 8.12 | 43.46 | 100 | 160.43 | 164.56 | 9.33 | 
6 | C=CCCCCCCCCC1=NCC(c2ccc(Cl)cc2)CC(=O)O1 (configuration not stated) | 198 | 19.43 | 18.56 | 19.73 | 118.32 | 50 | 25.36 | 50 | 14.34 | 185 | 55 | 155 | 222 | 148.82 | 8.32 | 20.56 | 53 | 95.35 | 95.45 | 21.42 | Activity [7]: 55.33 min; Activity [12]: 36.63 min
7 | CC1=NCC(c2ccc(Cl)cc2)CC(=O)O1 (configuration not stated) | 300 | 42.79 | 40.13 | 9.22 | 163.23 | 100 | 45.24 | 100 | 8.22 | 300 | 100 | 300 | 300 | 163.23 | 8.12 | 43.46 | 100 | 160.43 | 164.56 | 9.33 | 
8 | CCCCCCCC/C=C/CCCCCCCC1=NCC(c2ccc(Cl)cc2)CC(=O)O1 (configuration not stated) | 175 | 10.61 | 9.25 | 23.61 | 110.36 | 35 | 11.45 | 33 | 15.77 | 155 | 35 | 128 | 198 | 146.23 | 9.34 | 9.33 | 31 | 75.44 | 68.44 | 28.43 | Activity [7]: 93.37 min; Activity [12]: 38.65 min
9 | CCCCCCCCCCC1=NCC(c2ccc(Cl)cc2)CC(=O)O1 (configuration not stated) | 300 | 42.79 | 40.13 | 9.23 | 163.23 | 100 | 45.24 | 100 | 8.22 | 300 | 100 | 300 | 300 | 163.53 | 8.12 | 43.46 | 100 | 160.43 | 164.56 | 9.33 | 
10 | O=C1CC(c2ccc(Cl)cc2)CN=C(Cc2ccccc2)O1 (configuration not stated) | 185 | 0 | 0 | 25.63 | 106.56 | 25 | 0 | 25 | 15.38 | 0 | 27 | 0 | 234 | 125.64 | 9.53 | 0 | 22 | 70.34 | 65.34 | 28.73 | Activity [7]: 112.36 min; Activity [12]: 42.12 min
